Results reported in ChEMBL document CHEMBL4049418, “6-OH-Phenanthroquinolizidine Alkaloid and Its Derivatives Exert Potent Anticancer Activity by Delaying S Phase Progression” (J Med Chem, 2017).
The source made the active and inactive calls. No cut-off for these calls is given here.

How the values were obtained:
Bel-7402 [1] = experiment: Cell cycle arrest in human Bel7402 cells assessed as accumulation in S-phase at 10 nM after 24 hrs by propidium iodide staining-based flow cytometry (reference value: 27.5 +/- 1%); type: functional
Method in brief: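 BEL-7402 cells exposed for 24 h, then fixed in 70% ethanol at −20 °C for ≥1 h. Stained with 50 μg/mL propidium iodide plus 10 μg/mL RNase A for 30 min in the dark at room temperature. DNA content read by flow cytometry on ≥1.0 × 10⁴ cells per sample.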

[2] = Cytotoxicity against Sprague-Dawley rat primary neuronal cells assessed as reduction in cell viability after 24 hrs by MTT assay; type: cell-based
[3] = Antiproliferative activity against human MRC9 cells assessed as reduction in viability after 72 hrs by SRB assay; type: cell-based; conditions: MRC9, 72 h
Method in brief: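 Cells seeded and dosed in triplicate for 72 h. Suspension lines (HL-60, K-562, K562/ADR, HL-60/MX2) were read by MTT: 5 mg/mL MTT stock added, 4 h at 37 °C, formazan dissolved in 10% SDS/5% isobutanol/10 mM HCl, A570. Adherent lines were read by SRB: fixed with cold 10% TCA, stained with 0.4% SRB in 1% acetic acid, A540. IC50 from four-parameter logistic fit; mean of ≥3 independent experiments.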

[4] = Selectivity ratio of IC50 for human MRC9 cells to IC50 for human A549 cells
Method in brief: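 SRB assay: A549 (F-12, 10% FBS) and MRC-5/MRC-9 (EMEM, 10% FBS) treated in triplicate 72 h, fixed with ice-cold 10% TCA, stained with 0.4% SRB in 1% acetic acid, absorbance 540 nm; IC₅₀ by four-parameter logistic fit, mean of ≥3 independent experiments.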

Bel-7402 [5] = experiment: Induction of apoptosis in human Bel7402 cells assessed as late apoptotic cells at 1 nM after 72 hrs by Annexin V/propidium iodide staining based flow cytometric analysis (reference value: 3.6%); type: functional
Method in brief: (§1)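 BEL-7402 cells (3 × 10⁵ per well, 6-well plates) exposed for 72 h. Harvested, PBS-washed, resuspended in cold binding buffer with annexin V–FITC and PI, and stained 15 min in the dark at room temperature. Early apoptotic, late apoptotic and necrotic fractions quantified by flow cytometry.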

Zip-177 = experiment: Cell cycle arrest in human Zip-177 cells assessed as delay in progression of S-phase to G2-phase at 1 to 10 nM pre-treated with aphidicolin for 16 hrs followed by compound addition measured after 24 hrs by propidium iodide staining-based flow cytometric method; type: functional
Method in brief: (§2)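 Exponentially growing cells synchronized in early S phase with 0.2 μg/mL aphidicolin for 16 h. Cells released into fresh medium with or without compound for set times. Ethanol-fixed, stained with PI/RNase, and cell cycle distribution read by flow cytometry. Representative of three independent experiments.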

Bel-7402 [6] = experiment: Induction of necrosis in human Bel7402 cells after 72 hrs by trypan blue exclusion assay; type: functional, cell-based
Method in brief: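 BEL-7402 cells seeded at 5 × 10⁴ per well, exposed to compounds 72 h; trypsinized, stained with 0.4% Trypan blue (9:1 dilution) for 3 min; unstained (viable) and stained (necrotic) cells counted separately on a hemocytometer.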

Bel-7402 [7] = experiment: Cell cycle arrest in human Bel7402 cells assessed as delay in progression of S-phase to G2-phase at 10 nM pre-treated with aphidicolin for 16 hrs followed by compound addition measured up to 24 hrs by propidium iodide staining-based flow cytometric method; type: functional; method in brief: as §2
Bel-7402 [8] = experiment: Induction of apoptosis in human Bel7402 cells assessed as necrotic cells at 10 nM after 72 hrs by Annexin V/propidium iodide staining based flow cytometric analysis (reference value: 0.38%); type: functional
[9] = Cytotoxicity against Sprague-Dawley rat primary neuronal cells assessed as reduction in cell viability at 300 nM after 24 hrs by MTT assay; type: cell-based; conditions: read-out: INH
Bel-7402 [10] = experiment: Induction of DNA damage in human Bel7402 cells assessed as increase in gamma-H2AX levels at 1 to 100 nM after 1 hr by Western blot analysis; type: functional, cell-based
Method in brief: (§3)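 BEL-7402 cells (1.5 × 10⁵ per well, 12-well plates) exposed to compounds for 1 h. Phospho-Chk1 Ser345, phospho-Chk2 Thr68 and γH2AX detected by Western blot. Camptothecin at 1 μM served as the DNA-damage reference.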

Bel-7402 [11] = experiment: Induction of apoptosis in human Bel7402 cells assessed as viable cells at 1 nM after 72 hrs by Annexin V/propidium iodide staining based flow cytometric analysis (reference value: 92.4%); type: functional; conditions: Bel-7402, 72 h, read-out: Activity
Bel-7402 [12] = experiment: Cell cycle arrest in human Bel7402 cells assessed as delay in progression of S-phase to G2-phase at 1 to 3 nM pre-treated with aphidicolin for 16 hrs followed by compound addition measured after 4 hrs by propidium iodide staining-based flow cytometric method; type: functional; method in brief: as §2
Bel-7402 [13] = experiment: Inhibition of DNA synthesis in human Bel7402 cells assessed as BrdU incorporation at 1 nM preincubated for 1 hr followed by BrdU addition for 30 mins by FITC/propidium iodide staining based flow cytometry (reference value: 35.5%); type: functional; parameters: scale not given: the % may be the effect or the level left
Method in brief: (§4)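 BEL-7402 cells (3 × 10⁵ per well) exposed to compounds 1 h, then labeled with 10 μM BrdU for 30 min; trypsinized, fixed in 70% ethanol at −20 °C ≥1 h, 2 N HCl 20 min, neutralized with 0.1 M borate, stained with anti-BrdU-FITC plus PI 30 min; BrdU-positive cells quantified by flow cytometry; three independent experiments, mean + SD.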

Bel-7402 [14] = experiment: Induction of apoptosis in human Bel7402 cells assessed as early apoptotic cells at 10 uM after 72 hrs by Annexin V/propidium iodide staining based flow cytometric analysis (reference value: 3.66%); type: functional; method in brief: as §1
Bel-7402 [15] = experiment: Induction of apoptosis in human Bel7402 cells assessed as viable cells at 10 uM after 72 hrs by Annexin V/propidium iodide staining based flow cytometric analysis (reference value: 92.4%); type: functional; conditions: Bel-7402, 72 h, read-out: Activity
Bel-7402 [16] = experiment: Induction of DNA damage in human Bel7402 cells assessed as increase in CHK1 phosphorylation at Ser345 residue at 0.1 to 10 uM after 1 hr by Western blot analysis; type: functional, cell-based; method in brief: as §3
[17] = Growth inhibition of human KB-HU-R cells after 8 days by methylene blue-staining based spectrophotometry; type: functional; conditions: 192 h
K562/Adr = experiment: Effect on P-gp expression in human K562/ADR cells up to 10 uM after 24 hrs by Western blot analysis; type: functional, cell-based
Bel-7402 [18] = experiment: Induction of apoptosis in human Bel7402 cells assessed as necrotic cells at 1 uM after 72 hrs by Annexin V/propidium iodide staining based flow cytometric analysis (reference value: 0.38%); type: functional
Bel-7402 [19] = experiment: Induction of apoptosis in human Bel7402 cells assessed as viable cells at 1 uM after 72 hrs by Annexin V/propidium iodide staining based flow cytometric analysis (reference value: 92.4%); type: functional; conditions: Bel-7402, 72 h, read-out: Activity
Bel-7402 [20] = experiment: Induction of apoptosis in human Bel7402 cells assessed as late apoptotic cells at 10 uM after 72 hrs by Annexin V/propidium iodide staining based flow cytometric analysis (reference value: 3.6%); type: functional; method in brief: as §1
Bel-7402 [21] = experiment: Inhibition of DNA synthesis in human Bel7402 cells assessed as BrdU incorporation at 10 uM preincubated for 1 hr followed by BrdU addition for 30 mins by FITC/propidium iodide staining based flow cytometry (reference value: 35.5%); type: functional; parameters: scale not given: the % may be the effect or the level left; method in brief: as §4

## COc1cc2c3c(c4ccc(O)cc4c2cc1OC)CN1CCCC[C@@H]1C3
Bel-7402 [1]
  Activity: 50.3%
[2]
  inhibition (INH): Dose-dependent effect
[3]
  IC50: 2.2 nM
[4]
  Ratio IC50: 3 - 4
Bel-7402 [5]
  Activity: 2.11%
Zip-177
  Activity: Active
Bel-7402 [6]
  Activity: Dose-dependent effect
Bel-7402 [7]
  Activity: Active
Bel-7402 [8]
  Activity: 0.94%
[9]
  cytotoxicity at 24 h, 0.3 µM: 50%
Bel-7402 [10]
  Activity: inactive
Bel-7402 [11]
  viability at 0.001 µM: 94.4%
Bel-7402 [12]
  Activity: Active
Bel-7402 [13]
  Activity: 28.6%

## COc1cc2c3c(c4cc(OC)c(OC)cc4c2cc1OC)[C@H](O)[C@@H]1CCCN1C3
Bel-7402 [14]
  Activity: 2.06%
Bel-7402 [15]
  viability at 10 µM: 85.1%
Bel-7402 [16]
  Activity: inactive
[17]
  GI50: 30 nM
K562/Adr
  Activity: inactive
Bel-7402 [18]
  Activity: 0.81%
Bel-7402 [19]
  viability at 1 µM: 94.7%
Bel-7402 [20]
  Activity: 11.5%
Bel-7402 [21]
  Activity: 1.9%
